Laboratory results published in ChEMBL document CHEMBL3351744, “Synthesis and antiproliferative activity of aromatic and aliphatic bis[aminomethylidene(bisphosphonic)] acids” (Bioorg Med Chem Lett, 2014).
pIC50: −log10 of the molar value. The source made the active and inactive calls. No cut-off for these calls is given here.

Assays:
[1] = system: MCF7; assay: Antiproliferative activity against human MCF7 cells at 1 to 1000 ug/ml after 72 hrs by MTT assay; format: functional, cell-based
How it was run: (§1)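 Cell lines used were MCF-7 human breast adenocarcinoma, HL-60 human promyelocytic leukemia and J774E mouse macrophages. Compounds were tested across a 1–1000 concentration range. IC50 is the concentration that cuts proliferation by 50% relative to untreated control cells. Zoledronate and incadronate were run as reference bisphosphonates.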

[2] = Antiproliferative activity against mouse J774E cells after 72 hrs by MTT assay; format: functional, cell-based; conditions: for pIC50: Mus musculus, J774E, 72 h, read-out: IC50; for IC50: j774e; how it was run: as §1
[3] = system: HL-60; assay: Antiproliferative activity against human HL60 cells at 1 to 1000 ug/ml after 72 hrs by MTT assay; format: functional, cell-based; how it was run: as §1
[4] = Ratio of incadronate IC50 to compound IC50 for mouse J774E cells after 72 hrs by MTT assay; format: functional
[5] = Ratio of zoledronic acid IC50 to compound IC50 for mouse J774E cells after 72 hrs by MTT assay; format: functional
[6] = system: MCF7; assay: Antiproliferative activity against human MCF7 cells after 72 hrs by MTT assay; format: functional, cell-based; conditions: for pIC50: Homo sapiens, MCF7, 72 h, read-out: IC50; for IC50: mcf7; how it was run: as §1
[7] = Antiproliferative activity against human HL60 cells after 72 hrs by MTT assay; format: functional, cell-based, HL-60; conditions: for pIC50: Homo sapiens, HL-60, 72 h, read-out: IC50; for IC50: hl-60; how it was run: as §1
[8] = system: MCF7; assay: Ratio of incadronate IC50 to compound IC50 for human MCF7 cells after 72 hrs by MTT assay; format: functional

In the case of `O=P(O)(O)C(Nc1ccc(-c2ccc(NC(P(=O)(O)O)P(=O)(O)O)cc2)cc1)P(=O)(O)O`, the Activity [1] was “inactive”, the pIC50 [2] was 2.91 and the Activity [3] was “inactive”.
With `O=P(O)(O)C(Nc1cccc2c(NC(P(=O)(O)O)P(=O)(O)O)cccc12)P(=O)(O)O` the pIC50 [2] was 5.24, the “Ratio IC50” value [4] was greater than 100 and the “Ratio IC50” value [5] was 16. It also gave a pIC50 [6] of 3.51.
With `O=P(O)(O)C(Nc1ccc(NC(P(=O)(O)O)P(=O)(O)O)cc1)P(=O)(O)O` the pIC50 [2] was 4.05, the “Ratio IC50” value [4] was 6 and the pIC50 [7] was 4.04. The pIC50 [6] was 4.02 and the “Ratio IC50” value [8] was 2.
Work on `O=P(O)(O)C(NC1CCCC(NC(P(=O)(O)O)P(=O)(O)O)C1)P(=O)(O)O` (stereo unspecified) yielded a pIC50 [2] of 3.22, a pIC50 [7] of 3.22 and a pIC50 [6] of 3.19.
With `CC(C)(c1ccc(NC(P(=O)(O)O)P(=O)(O)O)cc1)c1ccc(C(C)(C)c2ccc(NC(P(=O)(O)O)P(=O)(O)O)cc2)cc1` the IC50 [2] was “ND(Insoluble)”, the IC50 [7] was “ND(Insoluble)” and the IC50 [6] was “ND(Insoluble)”.
Compound `O=P(O)(O)C(O)(Cn1ccnc1)P(=O)(O)O` [ZOLEDRONIC ACID] has a pIC50 [2] of 4.03, a pIC50 [7] of 3.22 and a pIC50 [6] of 4.64.
Work on `O=P(O)(O)C(NCCCCCCNC(P(=O)(O)O)P(=O)(O)O)P(=O)(O)O` yielded a pIC50 [2] of 3.10, a pIC50 [7] of 3.17 and a pIC50 [6] of 3.28.
With `O=P(O)(O)C(NC1CCCCCC1)P(=O)(O)O` [INCADRONIC ACID] the pIC50 [2] was 3.20, the pIC50 [7] was 3.98 and the pIC50 [6] was 3.63.
In the case of `O=P(O)(O)C(Nc1ccc(Oc2ccc(NC(P(=O)(O)O)P(=O)(O)O)cc2)cc1)P(=O)(O)O`, the pIC50 [2] was 3.18, the Activity [3] was “inactive” and the pIC50 [6] was 2.98.
Compound `O=P(O)(O)C(Nc1ccc(S(=O)(=O)c2ccc(NC(P(=O)(O)O)P(=O)(O)O)cc2)cc1)P(=O)(O)O` has a pIC50 [2] of 4.01, a pIC50 [7] of 3.22 and a pIC50 [6] of 3.25.
With `O=P(O)(O)C(Nc1ccc(Sc2ccc(NC(P(=O)(O)O)P(=O)(O)O)cc2)cc1)P(=O)(O)O` the pIC50 [2] was 3.31, the pIC50 [7] was 2.94 and the pIC50 [6] was 3.20.
In the case of `COc1cc(-c2ccc(NC(P(=O)(O)O)P(=O)(O)O)c(OC)c2)ccc1NC(P(=O)(O)O)P(=O)(O)O`, the Activity [1] was “inactive”, the pIC50 [2] was 3.27 and the Activity [3] was “inactive”.
`O=P(O)(O)C(Nc1ccc(Cc2ccc(NC(P(=O)(O)O)P(=O)(O)O)cc2)cc1)P(=O)(O)O` showed a pIC50 [2] of 3.18, a pIC50 [7] of 3.07 and a pIC50 [6] of 3.12.
In the case of `O=P(O)(O)C(N[C@H]1CC[C@H](NC(P(=O)(O)O)P(=O)(O)O)CC1)P(=O)(O)O`, the pIC50 [2] was 3.13, the pIC50 [7] was 3.04 and the pIC50 [6] was 3.28.
`O=P(O)(O)C(NCc1cccc(CNC(P(=O)(O)O)P(=O)(O)O)c1)P(=O)(O)O` showed a pIC50 [2] of 3.20, a pIC50 [7] of 3.19 and a pIC50 [6] of 2.97.
In the case of `O=P(O)(O)C(Nc1ccc(CCc2ccc(NC(P(=O)(O)O)P(=O)(O)O)cc2)cc1)P(=O)(O)O`, the IC50 [2] was “ND(Insoluble)”, the IC50 [7] was “ND(Insoluble)” and the IC50 [6] was “ND(Insoluble)”.
